The values below come from ChEMBL document CHEMBL3856275, “Discovery of Second Generation Reversible Covalent DPP1 Inhibitors Leading to an Oxazepane Amidoacetonitrile Based Clinical Candidate (AZD7986)” (J Med Chem, 2016).

In data set [1] the target is T1, Dipeptidyl peptidase 1 (Homo sapiens, UniProt P53634). The experiment in a line: Inhibition of human recombinant DPP1 using Gly-Arg-AMC as substrate preincubated for 30 mins followed by substrate addition by fluorometric assay. The procedure, abridged:
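Isolated human recombinant DPP1 was run in a fluorometric assay in piperazine-based buffer. Compound was pre-incubated with enzyme for 30 min at rt, then Gly-Arg-AMC dipeptide substrate was added. Data were curve-fitted to give pIC50, as the mean of at least two experiments.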

Data set [2] is described as follows: Propionaldehyde reactivity assessed as half life of the compound at pH 7.4 by LC-UV method. It counts as physicochemical.
In data set [3] the target is T1, Dipeptidyl peptidase 1. As to the kind of experiment: Inhibition of DPP1 in human U937 cells using Gly-Phe-AFC as substrate preincubated for 60 mins followed by substrate addition by fluorescence assay. Format: cell-based, U-937.
A short description of a further data set: physchem. As to conditions: octanol/water, pH 7.4.

A word on the IC50: it is the midpoint of a concentration-inhibition curve. Usually half-life stands for the time in which the quantity being followed falls by half. Broadly, the logD is the decadic logarithm of the distribution of all forms, ionised or not, between an organic phase and buffer at a given pH. Low values mean lower lipophilicity, high ones higher lipophilicity.

Where only a bound is given, the exact number is not on record here.

T1 sequence (P53634 25-134 limits assumed): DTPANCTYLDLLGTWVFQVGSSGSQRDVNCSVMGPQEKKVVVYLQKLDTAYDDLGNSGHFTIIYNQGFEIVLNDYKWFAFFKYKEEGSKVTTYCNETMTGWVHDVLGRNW
T1 sequence (P53634 231-394 limits assumed): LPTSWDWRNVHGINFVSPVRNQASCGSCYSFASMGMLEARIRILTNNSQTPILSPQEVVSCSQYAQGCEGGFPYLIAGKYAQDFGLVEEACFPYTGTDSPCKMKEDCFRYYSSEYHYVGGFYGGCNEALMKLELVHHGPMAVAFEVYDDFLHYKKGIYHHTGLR
T1 sequence (P53634 395-463 limits assumed): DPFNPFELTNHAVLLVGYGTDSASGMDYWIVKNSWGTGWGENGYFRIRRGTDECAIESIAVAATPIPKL

With `N#Cc1ccc(-c2ccc(C[C@@H](C#N)NC(=O)[C@@H]3CCC[C@@H]3N)cc2)cc1`, the IC50 on Dipeptidyl peptidase 1 [1] was 1000 nM; against Dipeptidyl peptidase 1 [3] it was 1260 nM. Besides, in data set [2], the half-life was above 50 h.
Regarding `N#Cc1ccc(-c2ccc(C[C@@H](C#N)NC(=O)[C@H]3CNCCO3)cc2)cc1`, the IC50 at Dipeptidyl peptidase 1 [1] is above 10000 nM. In “physchem”, this molecule gave a logD at 10 µM of 1.6. Further, in data set [2], the half-life is above 50 h.
Regarding `N#Cc1ccc(-c2ccc(C[C@@H](C#N)NC(=O)C3(N)CCOCC3)cc2)cc1`, the half-life in data set [2] is below 1 h.
Consider `N#Cc1ccc(-c2ccc(C[C@@H](C#N)NC(=O)C3CCCCNC3)cc2)cc1` (mixture of isomers), for which the IC50 is 1260 nM at Dipeptidyl peptidase 1 [1] and 501 nM against Dipeptidyl peptidase 1 [3]. For the same molecule, the half-life in data set [2] is above 50 h.
As for `N#Cc1cccc(-c2ccc(C[C@@H](C#N)NC(=O)C3CCCCC3N)cc2)c1` (some centres undefined), on Dipeptidyl peptidase 1 [1], the IC50 was 1000 nM.
Turning to `N#Cc1ccc(-c2ccc(C[C@@H](C#N)NC(=O)[C@H]3CCCNC3)cc2)cc1`, the 50% inhibitory concentration (IC50) on Dipeptidyl peptidase 1 [1] is above 10000 nM. The logD at 10 µM in the data set “physchem” was 0.2.
`CN1C(=O)COc2ccc(-c3ccc(C[C@@H](C#N)NC(=O)[C@@H]4CNCCCO4)cc3)cc21` came in with a log distribution coefficient (logD) at 10 µM in “physchem” of 1.1. Moreover, at Dipeptidyl peptidase 1 [3], the IC50 is 12.6 nM.
`CN1C(=O)Cc2ccc(-c3ccc(C[C@@H](C#N)NC(=O)C4(N)CCOCC4)cc3)cc21` gave an IC50 against Dipeptidyl peptidase 1 [3] of 1.58 nM.
In the case of `Cc1noc2ccc(-c3ccc(C[C@@H](C#N)NC(=O)[C@@H]4CNCCCO4)cc3)cc12`, the IC50 at Dipeptidyl peptidase 1 [1] and against Dipeptidyl peptidase 1 [3] was 15.8 nM throughout. Also, the logD at 10 µM in “physchem” amounted to 1.5.
Take `N#Cc1ccc(-c2ccc(C[C@@H](C#N)NC(=O)[C@H]3CCCC[C@@H]3N)cc2)cc1`: the values for the IC50 at Dipeptidyl peptidase 1 [1] and against Dipeptidyl peptidase 1 [3] were 501 nM and 398 nM, respectively. In data set [2], the half-life is above 50 h.
For the molecule `Cn1c(=O)cnc2ccc(-c3ccc(C[C@@H](C#N)NC(=O)[C@@H]4CNCCCO4)cc3)cc21`, the IC50 on Dipeptidyl peptidase 1 [1] is 25.1 nM. This molecule also showed a logD at 10 µM in “physchem” of 0.6.
Regarding `N#Cc1ccc(-c2ccc(C[C@@H](C#N)NC(=O)[C@H]3CCCC[C@H]3N)cc2)cc1`, on Dipeptidyl peptidase 1 [1], the IC50 was above 10000 nM. Besides, in data set [2], the half-life is above 50 h.
Consider `Cn1c(=O)ccc2ccc(-c3ccc(C[C@@H](C#N)NC(=O)[C@@H]4CNCCCO4)cc3)cc21`, for which the concentration for half-maximal inhibition (IC50) at Dipeptidyl peptidase 1 [1] and against Dipeptidyl peptidase 1 [3] was 12.6 nM in each case. Moreover, in “physchem”, the pH-dependent lipophilicity (logD) at 10 µM worked out at 1.1.
Consider `N#C[C@H](Cc1ccc(-c2ccc3scnc3c2)cc1)NC(=O)[C@@H]1CNCCCO1`, for which the IC50 at Dipeptidyl peptidase 1 [1] was 63.1 nM. In the data set “physchem”, the logD at 10 µM was 1.5.
For `N#C[C@H](Cc1ccc(-c2ncc(C(F)(F)F)cn2)cc1)NC(=O)[C@@H]1CNCCCO1`, the IC50 at Dipeptidyl peptidase 1 [1] and against Dipeptidyl peptidase 1 [3] was 200 nM in each case. Besides, the logD at 10 µM in “physchem” is 1.1.
Consider `N#Cc1ccc(-c2ccc(C[C@@H](C#N)NC(=O)C3CNCCCO3)cc2)cc1` (mixture of isomers), for which the IC50 at Dipeptidyl peptidase 1 [1] was 63.1 nM. In the data set “physchem”, this molecule returned a logD at 10 µM of 1.1. In addition, the half-life in data set [2] was above 50 h.
Take `N#C[C@H](Cc1ccc(-c2ccc(C(F)(F)F)cc2)cc1)NC(=O)[C@@H]1CNCCCO1`: the IC50 on Dipeptidyl peptidase 1 [1] is 39.8 nM. In the data set “physchem”, this molecule had a logD at 10 µM of 2.8.
In the case of `N#Cc1ccc(-c2ccc(C[C@@H](C#N)NC(=O)[C@@H]3CNCCO3)cc2)cc1`, the IC50 on Dipeptidyl peptidase 1 [1] was 398 nM; against Dipeptidyl peptidase 1 [3], 501 nM. In the data set “physchem”, this molecule gave a logD at 10 µM of 1.4. For the same molecule, the half-life in data set [2] is above 50 h.
Regarding `N#Cc1ccc(-c2ccc(C[C@@H](C#N)NC(=O)[C@@H]3CCCNC3)cc2)cc1`, the IC50 on Dipeptidyl peptidase 1 [1] is above 10000 nM. In the data set “physchem”, the logD at 10 µM worked out at 0.6.
Consider `CN1C(=O)C(F)(F)c2ccc(-c3ccc(C[C@@H](C#N)NC(=O)[C@@H]4CNCCCO4)cc3)cc21`, for which the IC50 at Dipeptidyl peptidase 1 [1] and against Dipeptidyl peptidase 1 [3] was 15.8 nM each time. This molecule also gave a logD at 10 µM in the data set “physchem” of 1.4.
As to `N#Cc1ccc(-c2ccc(C[C@@H](C#N)NC(=O)[C@@H]3CCCC[C@H]3N)cc2)cc1`, the IC50 is 316 nM on Dipeptidyl peptidase 1 [1] and 158 nM on Dipeptidyl peptidase 1 [3]. The half-life in data set [2] was above 50 h.
`N#Cc1ccc(-c2ccc(C[C@@H](C#N)NC(=O)[C@H]3CNCCCO3)cc2)cc1`: the IC50 at Dipeptidyl peptidase 1 [1] is 6310 nM. In the data set “physchem”, this molecule had a logD at 10 µM of 1.2. Besides, in data set [2], the half-life was above 50 h.
